Test results from ChEMBL document CHEMBL5724801, “EUbOPEN Chemogenomics Library - Multiplex” (2024).
Values joined by “and” are separate entries in the source; they are usually repeats but may differ in a detail not shown here. Identical values can stand only once.

System: HEK-293T
Test: Multiplex assay against HEK293T
Format: toxicity, cell-based
Conditions: human
How it was run: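 Live cells were stained at seeding with Hoechst33342, BioTracker Green Microtubule Cytoskeleton Dye, MitoTracker Red and Annexin V Alexa Fluor 680. Following compound addition, they were imaged on a CQ1 microscope at 37°C and 5% CO2 and gated by CellPathfinder machine learning into Hoechst high-intensity objects or normal cells, with normal cells split into healthy, pyknosed or fragmented nuclei and pyknosed cells into mitotic or apoptotic. Tubulin, mitochondrial-mass and membrane-permeability phenotypes are per cents of healthy-nucleus cells.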

[1] = 12 h, 1 µM, compound concentration 1 uM
[2] = 12 h, 10 µM, compound concentration 10 uM
[3] = 24 h, 1 µM, compound concentration 1 uM
[4] = 24 h, 10 µM, compound concentration 10 uM
[5] = 48 h, 1 µM, compound concentration 1 uM
[6] = 48 h, 10 µM, compound concentration 10 uM

CCn1cnc2c(-c3ccc(F)c(-c4ccc(S(=O)(=O)CC)cc4OC)c3)cnnc21 [DARIGABAT] was tested, and the “Population Apoptotic (%)” value [1] was 11.84% and 26.37%, the “Population Fragmented Nuclei (%)” value [1] was 2.08% and 6.03% and the “Population Healthy Nuclei (%)” value [1] was 45.14% and 15.52%. For the same molecule, the “Population Hoechst High Intensity Objects (%)” value [1] was 0.69% and 0%, the “Population Membrane Permeable-Phenotype (%)” value [1] was 1.54% and 0% and the “Population Mitochondria Different-Phenotype (%)” value [1] was 30.77% and 11.11%. The “Population Mitotic Cells (%)” value [1] was 88.16% and 73.63%, the “Population Normal (%)” value [1] was 99.31% and 100% and the “Population Pyknosed Nuclei (%)” value [1] was 52.78% and 78.45%. The “Population Tubulin-Different-Phenotype (%)” value [1] was 7.69% and 16.67%, the “Total Cell Count” value [1] was 290 and 116 and the “Population Apoptotic (%)” value [2] was 21.29% and 10%. The “Population Fragmented Nuclei (%)” value [2] was 1.32% and 0.75%, the “Population Hoechst High Intensity Objects (%)” value [2] was 0.44% and 0% and the “Population Membrane Permeable-Phenotype (%)” value [2] was 0%. The “Population Mitochondria Different-Phenotype (%)” value [2] was 28.57% and 46.15%, the “Population Mitotic Cells (%)” value [2] was 78.71% and 90% and the “Population Normal (%)” value [2] was 99.56% and 100%. For the same molecule, the “Population Pyknosed Nuclei (%)” value [2] was 67.98% and 89.55%, the “Population Tubulin-Different-Phenotype (%)” value [2] was 40% and 69.23% and the “Total Cell Count” value [2] was 229 and 134. For the same molecule, the “Population Apoptotic (%)” value [3] was 18.67% and 32.22%, the “Population Fragmented Nuclei (%)” value [3] was 2.2% and 5.36% and the “Population Hoechst High Intensity Objects (%)” value [3] was 0.22% and 1.75%. For the same molecule, the “Population Membrane Permeable-Phenotype (%)” value [3] was 1.8% and 0%, the “Population Mitochondria Different-Phenotype (%)” value [3] was 24.46% and 31.25% and the “Population Mitotic Cells (%)” value [3] was 81.33% and 67.78%. For the same molecule, the “Population Normal (%)” value [3] was 99.78% and 98.25%, the “Population Pyknosed Nuclei (%)” value [3] was 36.56% and 80.36% and the “Population Tubulin-Different-Phenotype (%)” value [3] was 17.63% and 6.25%. For the same molecule, the “Population Apoptotic (%)” value [4] was 40.69% and 29.17%, the “Population Fragmented Nuclei (%)” value [4] was 0.43% and 1.46% and the “Population Hoechst High Intensity Objects (%)” value [4] was 0.86% and 0%. For the same molecule, the “Population Membrane Permeable-Phenotype (%)” value [4] was 0% and 6.67%, the “Population Mitochondria Different-Phenotype (%)” value [4] was 61.9% and 46.67% and the “Population Mitotic Cells (%)” value [4] was 59.31% and 70.83%. The “Population Normal (%)” value [4] was 99.14% and 100%, the “Population Pyknosed Nuclei (%)” value [4] was 63.04% and 87.59% and the “Total Cell Count” value [4] was 232 and 137. For the same molecule, the “Population Apoptotic (%)” value [5] was 12.68% and 27.16%, the “Population Fragmented Nuclei (%)” value [5] was 3.42% and 2.05% and the “Population Healthy Nuclei (%)” value [5] was 77.19% and 42.47%. For the same molecule, the “Population Hoechst High Intensity Objects (%)” value [5] was 0%, the “Population Membrane Permeable-Phenotype (%)” value [5] was 3.54% and 1.61% and the “Population Mitochondria Different-Phenotype (%)” value [5] was 36.28% and 61.29%. For the same molecule, the “Population Mitotic Cells (%)” value [5] was 87.32% and 72.84%, the “Population Normal (%)” value [5] was 100% and the “Population Pyknosed Nuclei (%)” value [5] was 19.4% and 55.48%. For the same molecule, the “Population Apoptotic (%)” value [6] was 55.34% and 39.62%, the “Population Fragmented Nuclei (%)” value [6] was 1.71% and 3.1% and the “Population Hoechst High Intensity Objects (%)” value [6] was 0.34% and 0%. The “Population Membrane Permeable-Phenotype (%)” value [6] was 1.08% and 0%, the “Population Mitochondria Different-Phenotype (%)” value [6] was 92.97% and 73.68% and the “Population Mitotic Cells (%)” value [6] was 44.66% and 60.38%. For the same molecule, the “Population Normal (%)” value [6] was 99.66% and 100%, the “Population Pyknosed Nuclei (%)” value [6] was 35.15% and 82.17% and the “Total Cell Count” value [6] was 294 and 129.
